Assay results from ChEMBL document CHEMBL2010643 (Bioorg Med Chem Lett, 2012).
The source made the active and inactive calls. No cut-off for these calls is given here.

What was measured:
[1] = molecular target: Serine/threonine-protein kinase TBK1 (Homo sapiens) (UniProt Q9UHD2); assay: Inhibition of TBK1 assessed as residual activity at 1 uM relative to control
[2] = molecular target: Tau-tubulin kinase 1 (Homo sapiens) (UniProt Q5TCY1); assay: Inhibition of TTBK1 assessed as residual activity at 1 uM relative to control
How it was run: (§1)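 Radioactivity-based enzymatic kinase assays run across a 124-kinase profiling panel (Dundee), reporting the remaining kinase activity relative to a control.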

[3] = molecular target: Dual specificity tyrosine-phosphorylation-regulated kinase 2 (Homo sapiens) (UniProt Q92630); assay: Inhibition of DYRK2 assessed as residual activity at 10 uM relative to control
[4] = molecular target: Eukaryotic elongation factor 2 kinase (Homo sapiens) (UniProt O00418); assay: Inhibition of EF2K assessed as residual activity at 10 uM relative to control
[5] = molecular target: Glycogen synthase kinase-3 beta (Homo sapiens) (UniProt P49841); assay: Inhibition of GSK3b assessed as residual activity at 10 uM relative to control
[6] = molecular target: MAP kinase-interacting serine/threonine-protein kinase 2 (Homo sapiens) (UniProt Q9HBH9); assay: Inhibition of MNK2 assessed as residual activity at 10 uM relative to control
[7] = molecular target: Mitogen-activated protein kinase 14 (Homo sapiens) (UniProt Q16539); assay: Inhibition of p38alpha MAPK assessed as residual activity at 10 uM relative to control; how it was run: as §1
[8] = molecular target: Serine/threonine-protein kinase PAK 4 (Homo sapiens) (UniProt O96013); assay: Inhibition of PAK4 assessed as residual activity at 10 uM relative to control
[9] = molecular target: Serine/threonine-protein kinase pim-2 (Homo sapiens) (UniProt Q9P1W9); assay: Inhibition of PIM2 assessed as residual activity at 10 uM relative to control
[10] = molecular target: Serine/threonine-protein kinase pim-3 (Homo sapiens) (UniProt Q86V86); assay: Inhibition of PIM3 assessed as residual activity at 10 uM relative to control
[11] = molecular target: RAC-alpha serine/threonine-protein kinase (Homo sapiens) (UniProt P31749); assay: Inhibition of PKBalpha assessed as residual activity at 10 uM relative to control
[12] = molecular target: T1, Leucine-rich repeat serine/threonine-protein kinase 2 (Homo sapiens, UniProt Q5S007); assay: Inhibition of wild-type LRRK2 phosphorylation at Ser910 expressed in HEK293 cells at 0.1 to 0.3 uM after 90 mins by immunoblot analysis; assay type: cell-based
How it was run: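 HEK293 cells stably expressing wild-type GFP-LRRK2 exposed to DMSO or increasing inhibitor concentrations for 90 min. Lysates immunoblotted for LRRK2 phosphorylated at Ser910 and Ser935 and for total LRRK2.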

[13] = molecular target: T1, Leucine-rich repeat serine/threonine-protein kinase 2; assay: Inhibition of wild type LRRK2 phosphorylation at Ser910 in human lymphoblastoid cells at 0.03 to 3 uM after 90 mins by Western blot analysis; assay type: cell-based
[14] = molecular target: T1, Leucine-rich repeat serine/threonine-protein kinase 2; assay: Inhibition of wild type LRRK2 phosphorylation at Ser935 in human lymphoblastoid cells at 0.03 to 3 uM after 90 mins by Western blot analysis; assay type: cell-based
[15] = molecular target: Leucine-rich repeat serine/threonine-protein kinase 2 (Mus musculus) (UniProt Q5S006); assay: Inhibition of wild type LRRK2 phosphorylation at Ser935 in mouse 3T3 cells after 90 mins by Western blot analysis; assay type: cell-based
How it was run: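 Mouse Swiss 3T3 cells treated with DMSO or increasing inhibitor concentrations for 90 min. Endogenous LRRK2 in lysates immunoblotted with purified phospho-specific antibodies to Ser910 and Ser935 and with a total LRRK2 antibody. Blots done in duplicate, representative of at least two independent experiments.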

[16] = molecular target: Serine/threonine-protein kinase N2 (Homo sapiens) (UniProt Q16513); assay: Inhibition of PRK2 assessed as residual activity at 10 uM relative to control
[17] = molecular target: Tyrosine-protein kinase BTK (Homo sapiens) (UniProt Q06187); assay: Inhibition of BTK assessed as residual activity at 1 uM relative to control
How it was run: (§2)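 Standard radioactivity-based enzymatic assays were run across a 124-kinase panel (Dundee profiling), with compound at 1 µM. Kinase activity was expressed relative to control.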

[18] = molecular target: Dual specificity tyrosine-phosphorylation-regulated kinase 2 (Homo sapiens) (UniProt Q92630); assay: Inhibition of DYRK2 assessed as residual activity at 1 uM relative to control; how it was run: as §2
[19] = Volume of distribution at steady state in Swiss albino mouse at 1 mg/kg, iv; assay type: ADME, organism-based; parameters: dose 1 mg/kg, route intravenous; conditions: in vivo, read-out: Vdss
How it was run: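 Male Swiss Albino mice given a single intravenous dose of 1 mg/kg (oral arm 10 mg/kg). Plasma and brain exposure measured, and steady-state volume of distribution derived from the plasma profile.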

[20] = test system: Mus musculus; assay: Inhibition of LRRK2 phosphorylation at Ser935 in C57BL/6 mouse kidney at 50 mg/kg, po administered for 8 hrs followed by 2 hrs dosing; assay type: functional, organism-based; parameters: dose 50 mg/kg
How it was run: (§3)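 Mice were dosed by oral gavage at 10 or 50 mg/kg. Brain, spleen and kidney were collected. Endogenous LRRK2 was resolved by SDS–PAGE and blotted with phospho-specific antibodies to Ser910 and Ser935 and with an antibody to total LRRK2.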

[21] = test system: Mus musculus; assay: Inhibition of LRRK2 phosphorylation at Ser935 in C57BL/6 mouse kidney at 10 mg/kg, po administered for 8 hrs followed by 2 hrs dosing; assay type: functional, organism-based; parameters: dose 10 mg/kg; how it was run: as §3
[22] = test system: Mus musculus; assay: Inhibition of LRRK2 phosphorylation at Ser910 in C57BL/6 mouse spleen at 10 mg/kg, po administered for 8 hrs followed by 2 hrs dosing; assay type: functional, organism-based; parameters: dose 10 mg/kg; how it was run: as §3
[23] = test system: Mus musculus; assay: Inhibition of LRRK2 phosphorylation at Ser935 in C57BL/6 mouse spleen at 10 mg/kg, po administered for 8 hrs followed by 2 hrs dosing; assay type: functional, organism-based; parameters: dose 10 mg/kg; how it was run: as §3
[24] = molecular target: Eukaryotic elongation factor 2 kinase (Homo sapiens) (UniProt O00418); assay: Inhibition of EF2K assessed as residual activity at 1 uM relative to control; how it was run: as §2
[25] = molecular target: Eukaryotic translation initiation factor 2-alpha kinase 3 (Homo sapiens) (UniProt Q9NZJ5); assay: Inhibition of EIF2AK3 assessed as residual activity at 1 uM relative to control; how it was run: as §2
[26] = molecular target: Ephrin type-B receptor 1 (Homo sapiens) (UniProt P54762); assay: Inhibition of EPH-B1 assessed as residual activity at 1 uM relative to control; how it was run: as §2
[27] = molecular target: Inhibitor of nuclear factor kappa-B kinase subunit beta (Homo sapiens) (UniProt O14920); assay: Inhibition of IKKbeta assessed as residual activity at 1 uM relative to control
[28] = molecular target: Dual specificity mitogen-activated protein kinase kinase 1 (Homo sapiens) (UniProt Q02750); assay: Inhibition of MKK1 assessed as residual activity at 1 uM relative to control
[29] = molecular target: Dual specificity mitogen-activated protein kinase kinase 6 (Homo sapiens) (UniProt P52564); assay: Inhibition of MKK6 assessed as residual activity at 1 uM relative to control
[30] = molecular target: Serine/threonine-protein kinase PAK 4 (Homo sapiens) (UniProt O96013); assay: Inhibition of PAK4 assessed as residual activity at 1 uM relative to control
[31] = molecular target: Serine/threonine-protein kinase pim-2 (Homo sapiens) (UniProt Q9P1W9); assay: Inhibition of PIM2 assessed as residual activity at 1 uM relative to control
[32] = molecular target: MAP kinase-activated protein kinase 5 (Homo sapiens) (UniProt Q8IW41); assay: Inhibition of PRAK assessed as residual activity at 1 uM relative to control
[33] = molecular target: Serine/threonine-protein kinase Sgk1 (Homo sapiens) (UniProt O00141); assay: Inhibition of SGK1 assessed as residual activity at 1 uM relative to control

T1 sequence (Q5S007 whole entry): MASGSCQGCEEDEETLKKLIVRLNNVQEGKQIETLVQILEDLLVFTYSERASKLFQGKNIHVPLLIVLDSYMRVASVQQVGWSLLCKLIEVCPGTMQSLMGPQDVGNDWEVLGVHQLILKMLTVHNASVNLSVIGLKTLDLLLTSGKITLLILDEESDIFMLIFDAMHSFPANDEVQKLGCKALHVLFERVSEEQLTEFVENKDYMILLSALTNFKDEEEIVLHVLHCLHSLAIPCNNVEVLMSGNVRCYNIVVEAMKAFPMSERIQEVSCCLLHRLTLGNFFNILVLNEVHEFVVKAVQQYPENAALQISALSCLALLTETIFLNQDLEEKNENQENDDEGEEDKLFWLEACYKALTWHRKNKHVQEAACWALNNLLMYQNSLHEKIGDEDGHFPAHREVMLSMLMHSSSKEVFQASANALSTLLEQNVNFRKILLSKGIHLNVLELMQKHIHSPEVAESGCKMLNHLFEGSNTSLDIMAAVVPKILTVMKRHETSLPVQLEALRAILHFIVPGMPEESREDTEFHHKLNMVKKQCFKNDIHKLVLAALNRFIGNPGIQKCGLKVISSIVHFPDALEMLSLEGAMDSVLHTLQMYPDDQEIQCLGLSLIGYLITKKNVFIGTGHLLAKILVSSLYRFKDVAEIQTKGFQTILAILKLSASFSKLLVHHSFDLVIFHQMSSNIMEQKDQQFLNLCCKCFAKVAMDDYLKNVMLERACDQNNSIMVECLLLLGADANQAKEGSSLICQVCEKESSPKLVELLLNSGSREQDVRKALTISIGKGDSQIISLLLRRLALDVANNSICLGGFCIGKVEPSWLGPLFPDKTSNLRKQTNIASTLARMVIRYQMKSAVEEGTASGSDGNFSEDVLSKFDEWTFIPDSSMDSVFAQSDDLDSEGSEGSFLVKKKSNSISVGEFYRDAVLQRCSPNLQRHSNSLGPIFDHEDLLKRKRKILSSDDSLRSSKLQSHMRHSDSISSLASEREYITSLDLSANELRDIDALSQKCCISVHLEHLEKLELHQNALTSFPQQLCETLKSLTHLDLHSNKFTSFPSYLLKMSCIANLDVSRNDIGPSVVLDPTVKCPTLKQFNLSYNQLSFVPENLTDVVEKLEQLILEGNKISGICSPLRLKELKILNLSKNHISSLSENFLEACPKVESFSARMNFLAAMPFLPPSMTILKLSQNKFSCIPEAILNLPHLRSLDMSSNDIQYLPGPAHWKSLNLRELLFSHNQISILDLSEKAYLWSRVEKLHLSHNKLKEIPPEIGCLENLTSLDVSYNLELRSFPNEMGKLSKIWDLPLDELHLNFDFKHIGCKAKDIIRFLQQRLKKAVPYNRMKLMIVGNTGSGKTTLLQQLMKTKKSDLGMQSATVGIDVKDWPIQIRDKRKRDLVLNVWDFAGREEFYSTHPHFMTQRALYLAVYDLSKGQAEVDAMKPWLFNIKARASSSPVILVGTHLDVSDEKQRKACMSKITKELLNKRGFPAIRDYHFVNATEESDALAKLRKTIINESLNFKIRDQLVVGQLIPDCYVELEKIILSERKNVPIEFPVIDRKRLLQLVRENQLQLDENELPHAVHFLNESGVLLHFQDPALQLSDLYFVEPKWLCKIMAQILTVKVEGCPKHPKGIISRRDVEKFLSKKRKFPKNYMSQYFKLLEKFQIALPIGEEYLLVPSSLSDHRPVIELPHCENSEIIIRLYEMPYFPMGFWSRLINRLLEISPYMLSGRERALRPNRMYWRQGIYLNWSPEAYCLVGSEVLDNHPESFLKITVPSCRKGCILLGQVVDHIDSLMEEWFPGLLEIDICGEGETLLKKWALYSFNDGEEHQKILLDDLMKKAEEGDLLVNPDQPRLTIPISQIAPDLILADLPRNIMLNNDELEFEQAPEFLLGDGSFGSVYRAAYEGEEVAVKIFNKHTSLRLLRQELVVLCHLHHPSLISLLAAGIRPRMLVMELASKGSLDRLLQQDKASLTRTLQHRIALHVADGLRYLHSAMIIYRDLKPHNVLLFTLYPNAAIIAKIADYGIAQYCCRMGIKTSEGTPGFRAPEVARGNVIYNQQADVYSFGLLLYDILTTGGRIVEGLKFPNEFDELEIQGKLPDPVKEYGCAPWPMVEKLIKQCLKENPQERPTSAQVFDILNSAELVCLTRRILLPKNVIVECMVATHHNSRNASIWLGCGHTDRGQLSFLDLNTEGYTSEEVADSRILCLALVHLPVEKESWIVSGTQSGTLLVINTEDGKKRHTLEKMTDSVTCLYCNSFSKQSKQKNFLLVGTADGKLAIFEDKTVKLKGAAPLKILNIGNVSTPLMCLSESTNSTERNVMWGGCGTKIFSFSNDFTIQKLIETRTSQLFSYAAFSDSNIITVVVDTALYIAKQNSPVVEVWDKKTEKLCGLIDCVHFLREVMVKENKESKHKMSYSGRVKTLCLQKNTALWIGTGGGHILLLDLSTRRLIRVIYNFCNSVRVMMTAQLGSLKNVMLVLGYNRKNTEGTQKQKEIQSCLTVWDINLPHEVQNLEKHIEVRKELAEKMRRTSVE
Chain of Eukaryotic elongation factor 2 kinase (Homo sapiens) (O00418 whole entry): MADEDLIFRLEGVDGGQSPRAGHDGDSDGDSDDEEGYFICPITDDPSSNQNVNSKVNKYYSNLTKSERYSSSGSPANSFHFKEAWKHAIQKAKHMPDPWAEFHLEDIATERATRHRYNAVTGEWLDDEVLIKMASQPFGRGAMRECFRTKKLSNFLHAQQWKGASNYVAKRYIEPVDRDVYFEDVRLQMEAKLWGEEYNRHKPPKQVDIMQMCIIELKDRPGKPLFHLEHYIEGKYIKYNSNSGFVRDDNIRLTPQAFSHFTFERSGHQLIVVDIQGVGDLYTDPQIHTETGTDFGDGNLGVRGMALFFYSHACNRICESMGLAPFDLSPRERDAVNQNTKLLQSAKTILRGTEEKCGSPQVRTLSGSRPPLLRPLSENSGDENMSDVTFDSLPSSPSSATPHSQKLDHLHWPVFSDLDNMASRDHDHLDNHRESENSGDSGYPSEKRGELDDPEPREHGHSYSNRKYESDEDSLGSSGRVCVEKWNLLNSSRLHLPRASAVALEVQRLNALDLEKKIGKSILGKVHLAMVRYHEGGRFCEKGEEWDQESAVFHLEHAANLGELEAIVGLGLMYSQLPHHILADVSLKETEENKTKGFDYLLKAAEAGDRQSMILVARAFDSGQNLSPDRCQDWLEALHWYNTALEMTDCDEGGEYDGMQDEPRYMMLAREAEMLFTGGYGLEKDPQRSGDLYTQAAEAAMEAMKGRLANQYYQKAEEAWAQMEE
Chain of Dual specificity tyrosine-phosphorylation-regulated kinase 2 (Homo sapiens) (Q92630 whole entry): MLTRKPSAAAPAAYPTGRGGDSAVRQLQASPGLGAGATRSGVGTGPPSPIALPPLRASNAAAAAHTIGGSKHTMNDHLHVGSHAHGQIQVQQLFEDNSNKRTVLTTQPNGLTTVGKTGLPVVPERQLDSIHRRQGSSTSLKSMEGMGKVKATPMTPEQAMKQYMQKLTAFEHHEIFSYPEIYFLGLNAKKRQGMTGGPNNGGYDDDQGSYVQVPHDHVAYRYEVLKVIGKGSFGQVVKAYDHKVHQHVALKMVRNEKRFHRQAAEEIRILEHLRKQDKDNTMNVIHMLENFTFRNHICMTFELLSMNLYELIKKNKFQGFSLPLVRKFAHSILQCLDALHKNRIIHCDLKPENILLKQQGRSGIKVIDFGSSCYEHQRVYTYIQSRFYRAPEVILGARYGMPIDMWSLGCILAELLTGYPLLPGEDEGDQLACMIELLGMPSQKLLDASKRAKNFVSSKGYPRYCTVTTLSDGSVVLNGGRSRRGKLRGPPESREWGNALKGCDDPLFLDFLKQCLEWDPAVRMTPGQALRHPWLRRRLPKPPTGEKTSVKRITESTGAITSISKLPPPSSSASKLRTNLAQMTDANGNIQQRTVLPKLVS
Chain of Serine/threonine-protein kinase PAK 4 (Homo sapiens) (O96013 whole entry, looked up): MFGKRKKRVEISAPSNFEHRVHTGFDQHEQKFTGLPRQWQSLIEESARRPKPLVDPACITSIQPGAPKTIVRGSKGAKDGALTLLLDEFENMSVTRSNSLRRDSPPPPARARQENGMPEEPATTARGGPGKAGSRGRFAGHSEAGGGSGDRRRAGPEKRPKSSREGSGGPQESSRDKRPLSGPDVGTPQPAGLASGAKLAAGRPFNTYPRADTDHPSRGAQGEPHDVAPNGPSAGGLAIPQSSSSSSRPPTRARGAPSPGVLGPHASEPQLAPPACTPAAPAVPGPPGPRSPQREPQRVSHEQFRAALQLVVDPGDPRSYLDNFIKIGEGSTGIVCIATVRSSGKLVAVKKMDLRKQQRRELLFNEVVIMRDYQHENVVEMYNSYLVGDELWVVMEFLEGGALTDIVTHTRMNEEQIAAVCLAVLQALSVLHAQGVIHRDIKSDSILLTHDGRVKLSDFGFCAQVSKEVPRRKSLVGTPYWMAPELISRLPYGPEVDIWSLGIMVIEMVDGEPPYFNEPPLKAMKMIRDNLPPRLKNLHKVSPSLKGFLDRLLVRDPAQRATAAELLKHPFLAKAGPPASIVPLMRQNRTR
Chain of Serine/threonine-protein kinase pim-2 (Homo sapiens) (Q9P1W9 whole entry, looked up): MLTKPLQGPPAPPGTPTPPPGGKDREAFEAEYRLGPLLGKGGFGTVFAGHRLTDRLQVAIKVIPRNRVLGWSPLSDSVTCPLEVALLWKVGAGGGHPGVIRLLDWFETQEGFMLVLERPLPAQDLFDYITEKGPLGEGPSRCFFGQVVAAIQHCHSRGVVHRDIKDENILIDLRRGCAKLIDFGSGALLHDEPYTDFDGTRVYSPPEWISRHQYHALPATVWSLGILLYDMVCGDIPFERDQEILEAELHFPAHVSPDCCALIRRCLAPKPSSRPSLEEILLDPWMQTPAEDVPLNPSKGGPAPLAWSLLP
Chain of Dual specificity mitogen-activated protein kinase kinase 6 (Homo sapiens) (P52564 whole entry): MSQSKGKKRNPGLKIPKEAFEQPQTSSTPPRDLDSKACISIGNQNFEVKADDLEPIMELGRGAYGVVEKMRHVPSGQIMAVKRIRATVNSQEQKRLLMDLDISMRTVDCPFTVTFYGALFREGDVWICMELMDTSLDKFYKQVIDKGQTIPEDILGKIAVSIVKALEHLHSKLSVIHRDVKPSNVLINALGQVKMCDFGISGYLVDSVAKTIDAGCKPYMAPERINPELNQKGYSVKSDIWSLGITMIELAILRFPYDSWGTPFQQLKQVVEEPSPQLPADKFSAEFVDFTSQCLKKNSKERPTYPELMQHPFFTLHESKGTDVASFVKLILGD

Activity [1]: 93% | Activity [2]: 88% | Activity [3]: 106% | Activity [4]: 94% | Activity [5]: 92% | Activity [6]: 60% | Activity [7]: 79% | Activity [8]: 44% | Activity [9]: 107% | Activity [10]: 104% | Activity [11]: 109% | inhibition [12]: Active | inhibition [13]: Active | inhibition [14]: Active | inhibition [15]: Dose-dependent effect | Activity [16]: 18% | Activity [17]: 53% | Activity [18]: 105% | Vd [19]: 14.5 L/kg | Activity [24]: 96% | Activity [25]: 101% | Activity [26]: 50% | Activity [27]: 98% | Activity [28]: 91% | Activity [29]: 90% | Activity [30]: 75% | Activity [31]: 91% | Activity [32]: 101% | Activity [33]: 88%
Structure (SMILES): COc1cc(N2CCC(N3CCN(C)CC3)CC2)ccc1Nc1ncc(Cl)c(Nc2ccccc2S(=O)(=O)C(C)C)n1 [TAE-684]
inhibition [20]: Active | inhibition [21]: Active | inhibition [22]: Active | inhibition [23]: Active
